Assay [1] relates to MDCK. In words: Antiviral activity tested against influenza A,H1N1 virus infected MDCK cell lines. The class given is functional. The following applies: Canis lupus familiaris.
The subject of assay [2] is Coxsackievirus B4. As to the kind of experiment: Antiviral activity against Coxsackie B4 virus infected HeLa cell lines. The class given is functional. Particulars: Enterovirus B. Put shortly: (§1)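 Vero (African green monkey kidney), HeLa (human epithelial) or HEL (human embryonic lung) cell monolayers infected with the virus. Readout is the minimum inhibitory concentration that reduces virus-induced cytopathicity by 50%. Values are averages of at least two separate experiments.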

The test system of assay [3] is Mammalian orthoreovirus 1. As to the kind of experiment: Antiviral activity against Reo 1 virus infected vero cell lines. The class given is functional. Put shortly:
as §1

The next assay concerns HEL. As to the kind of experiment: Inhibition of HEL cell proliferation. The class given is functional. Particulars: Homo sapiens. Put shortly: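 Human embryonic lung fibroblasts were used for the proliferation assay. The value is the concentration that reduces cell proliferation by 50%, averaged from at least two separate experiments.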
In another assay the test system is Influenza B virus. As to the kind of experiment: Antiviral activity against influenza B virus infected MDCK cell lines. The class given is functional.
A further assay deals with Human alphaherpesvirus 2. In words: Antiviral activity against HSV-2 virus infected HEF cell lines. The class given is functional. In short, it runs like this:
(§2)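 Human embryonic fibroblasts, from embryonic lung or embryonic skin-muscle, infected with the virus. Endpoint is the minimum inhibitory concentration that reduces virus-induced cytopathicity by 50%. Values are averages of at least two separate experiments.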

The test system of assay [4] is Human alphaherpesvirus 3. As to the kind of experiment: Antiviral activity against TK+VZV virus infected HEL cell lines. The class given is functional. In short, it runs like this:
as §1

The test system of a further assay is Vero. As to the kind of experiment: Effects on cell morphology of Vero cell lines. The class given is functional. The following applies: Chlorocebus sabaeus. In short, it runs like this:
(§3)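 HeLa (human epithelial) or Vero (African green monkey kidney) cells were examined under the microscope for changes in normal morphology. The value is the minimum concentration causing a detectable alteration, averaged from at least two separate experiments.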

The test system of assay [5] is Vesicular stomatitis virus. As to the kind of experiment: Antiviral activity against vesicular stomatitis virus infected HEF cell lines. The class given is functional. In short, it runs like this:
as §2

Assay [6] relates to Human alphaherpesvirus 1. As to the kind of experiment: Antiviral activity against TK-HSV-1 virus infected HEF cell lines. The class given is functional. In short, it runs like this: as §2
Assay [7] has as its system Human alphaherpesvirus 1. As to the kind of experiment: Antiviral activity against HSV-1 virus infected HEF cell lines. The class given is functional. In short, it runs like this: as §2
The test system of another assay is Human respirovirus 3. As to the kind of experiment: Antiviral activity against parainfluenza 3 virus infected Vero cell lines. The class given is functional. In short, it runs like this:
as §1

The subject of another assay is Vaccinia virus. As to the kind of experiment: Antiviral activity against vaccinia virus infected HEF cell lines. The class given is functional. Particulars: Orthopoxvirus vaccinia. Put shortly:
as §2

Another assay has as its system Semliki Forest virus. As to the kind of experiment: Antiviral activity against Semliki forest virus infected Vero cell lines. The class given is functional. In short, it runs like this:
as §1

Assay [8] deals with Human alphaherpesvirus 3. In words: Antiviral activity against TK-VZV virus infected HEL cell lines. The class given is functional. Put shortly: as §1
Assay [9] relates to Human immunodeficiency virus 2. In words: Antiviral activity against HIV-2 virus infected CEM cell lines. The class given is functional, CCRF-CEM.
For assay [10], the system named is MDCK. As to the kind of experiment: Antiviral activity of compound was tested against morphology virus infec+ted MDCK cell lines. Particulars: Canis lupus familiaris. The class given is functional.
The test system of assay [11] is Coxsackievirus B4. In words: Antiviral activity against Coxsackie B4 virus infected vero cell lines. The class given is functional. The following applies: Enterovirus B. In short, it runs like this:
as §1

Assay [12] has as its system Human immunodeficiency virus 1. As to the kind of experiment: Antiviral activity against HIV-1 virus infected CEM cell lines. The class given is functional, CCRF-CEM.
A further assay relates to HEF. In words: Effects on cell morphology of HEF cell lines. The class given is functional. Particulars: Homo sapiens. Put shortly:
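Human embryonic skin-muscle fibroblasts were examined under the microscope for changes in normal cell morphology. The value is the minimum concentration causing a microscopically detectable alteration, averaged from at least two separate experiments.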

The nature of assay [13]: Antiviral activity against influenza A,H3N2 virus infected MDCK cell lines. The class given is functional.
For the next assay, the system named is Enterovirus C. As to the kind of experiment: Antiviral activity against polio 1 virus infected HeLa cell lines. The class given is functional. Put shortly: as §1
In the next assay the test system is HeLa. As to the kind of experiment: Effects on cell morphology of HeLa cell lines. The class given is functional. The following applies: Homo sapiens. In short, it runs like this:
as §3

Another assay deals with Human betaherpesvirus 5. As to the kind of experiment: Antiviral activity against HCMV virus infected HEL cell lines. The class given is functional. Put shortly: as §1
In the next assay the test system is CCRF-CEM. In words: Cytotoxicity against CEM cell lines. The class given is functional. The following applies: Homo sapiens.
The subject of the next assay is Sindbis virus. In words: Antiviral activity against sindbis virus infected Vero cell lines. The class given is functional. In short, it runs like this: as §1
Assay [14] can be described thus: Antiviral activity against influenza A,H2N2 virus infected MDCK cell lines. The class given is functional.
Assay [15] has as its system Vesicular stomatitis virus. As to the kind of experiment: Antiviral activity against vesicular stomatitis virus infected HeLa cell lines. The class given is functional. Put shortly: as §1

This note sets out measurements from ChEMBL document CHEMBL1129609, “Synthesis and antiviral activity evaluation of some new aminoadamantane derivatives. 2” (1996).

Converted amounts (≈) assume the structure as drawn.

Consider `NC1(C23CC4CC(CC(C4)C2)C3)CCCC1`, for which the MIC50 in the assay with MDCK [1] was greater than 64 µg/mL; against Coxsackievirus B4 [2], greater than 40 µg/mL; in assay [3], greater than 10 µg/mL; against HEL, greater than 50 µg/mL; in the assay with Influenza B virus, 20 µg/mL (≈ 91.2 µM); against Human alphaherpesvirus 2, greater than 10 µg/mL. The MIC50 with Human alphaherpesvirus 3 [4] is greater than 20 µg/mL; in the assay on Vero it was greater than 400 µg/mL; in assay [5] it was greater than 10 µg/mL; with Human alphaherpesvirus 1 [6], greater than 10 µg/mL; in the assay with Human alphaherpesvirus 1 [7], greater than 10 µg/mL; against Human respirovirus 3, greater than 10 µg/mL. The MIC50 is greater than 10 µg/mL against Vaccinia virus; greater than 10 µg/mL in the assay on Semliki Forest virus; greater than 20 µg/mL in the assay on Human alphaherpesvirus 3 [8]; greater than 8 µg/mL in assay [9]; greater than 250 µg/mL against MDCK [10]; greater than 10 µg/mL in the assay with Coxsackievirus B4 [11]. The MIC50 is greater than 8 µg/mL in [12]; 40 µg/mL (≈ 182 µM) in the assay with HEF; 6 µg/mL (≈ 27.4 µM) in [13]; greater than 40 µg/mL against Enterovirus C; 100 µg/mL (≈ 456 µM) in the assay on HeLa; greater than 20 µg/mL against Human betaherpesvirus 5. Also, the MIC50 was 18 µg/mL (≈ 82.1 µM) with CCRF-CEM, greater than 10 µg/mL in the assay with Sindbis virus, 2.5 µg/mL (≈ 11.4 µM) in assay [14] and greater than 40 µg/mL in [15].
Consider `NC12CC3CC(CC(C3)C1)C2` [AMANTADINE], for which the MIC50 in the assay on MDCK [1] is 48 µg/mL (≈ 317 µM); in the assay on MDCK [10], greater than 250 µg/mL; in assay [14] it was 0.8 µg/mL (≈ 5.29 µM).
Turning to `Nc1nc2c(ncn2COC(CO)CO)c(=O)[nH]1` [GANCICLOVIR], the MIC50 with Human alphaherpesvirus 2 was 0.002 µg/mL (≈ 0.00784 µM); in assay [5] it was greater than 100 µg/mL; with Human alphaherpesvirus 1 [6], 0.02 µg/mL (≈ 0.0784 µM); in the assay with Human alphaherpesvirus 1 [7], greater than 200 µg/mL; in the assay with Vaccinia virus it was greater than 100 µg/mL; against HEF it was greater than 100 µg/mL. For the same molecule, the MIC50 in the assay with Human betaherpesvirus 5 was 0.7 µg/mL (≈ 2.74 µM).
Consider `NC(=O)c1ncn([C@@H]2O[C@H](CO)[C@@H](O)[C@H]2O)n1` [RIBAVIRIN], for which the MIC50 in the assay with MDCK [1] was 19 µg/mL (≈ 77.8 µM); against Coxsackievirus B4 [2], 10 µg/mL (≈ 40.9 µM); in assay [3] it was 70 µg/mL (≈ 287 µM); with Influenza B virus it was 2.4 µg/mL (≈ 9.83 µM); with Human alphaherpesvirus 2, greater than 200 µg/mL; against Vero it was greater than 400 µg/mL. Besides, the MIC50 is 20 µg/mL (≈ 81.9 µM) in [5]; greater than 200 µg/mL against Human alphaherpesvirus 1 [6]; greater than 200 µg/mL with Human alphaherpesvirus 1 [7]; 150 µg/mL (≈ 614 µM) in the assay with Human respirovirus 3; 20 µg/mL (≈ 81.9 µM) against Vaccinia virus; greater than 400 µg/mL in the assay on Semliki Forest virus. For the same molecule, the MIC50 in the assay with MDCK [10] is greater than 250 µg/mL; in the assay with Coxsackievirus B4 [11] it was greater than 400 µg/mL; against HEF, 400 µg/mL (≈ 1640 µM); in assay [13], 5.6 µg/mL (≈ 22.9 µM); with Enterovirus C it was 20 µg/mL (≈ 81.9 µM); in the assay with HeLa, greater than 400 µg/mL. Moreover, the figures for the MIC50 (in the assay with Sindbis virus; in [14]; in [15]) were greater than 400 µg/mL, 48.7 µg/mL (≈ 199 µM) and 20 µg/mL (≈ 81.9 µM), respectively.
With `CC(N)C12CC3CC(CC(C3)C1)C2` (centres undefined) [RIMANTADINE], the MIC50 is 28 µg/mL (≈ 156 µM) with MDCK [1]; greater than 20 µg/mL in the assay on Influenza B virus; 250 µg/mL (≈ 1390 µM) in the assay on MDCK [10]; greater than 12 µg/mL in assay [13]; less than 0.14 µg/mL in [14].
